# Published values gathered from unrelated publications.
# Lines come from different studies, so protocols differ.
# Target: Tyrosine-protein kinase Fyn (FYN, Homo sapiens, UniProt P06241)
SMILES,observed,technique,concentration,remaining binding
C[C@@H]1CN(c2cc(-c3n[nH]c4ccc(OC5(C)CC5)cc34)ncn2)C[C@H](C)O1,cell-free assay,competition with immobilised ligand,0.1 µM,100%
CN(CCCC(F)(F)F)c1nccc(-c2cnn3ncccc23)n1,binding,,1 µM,82%
CCN1CCN(Cc2ccc(C(=O)Nc3ccc(C)c(Oc4ccc5c(c4)CC(=O)N5)c3)cc2C(F)(F)F)CC1,binding,competition with immobilised ligand,1 µM,90%
O=C(NCC1CCOCC1)c1n[nH]cc1NC(=O)c1c(F)cccc1F,binding,competition with immobilised ligand,1 µM,100%
COc1ccnn2ncc(-c3ccnc(N(C)C)n3)c12,binding,,1 µM,100%
NS(=O)(=O)c1cc(NC(=O)C2(c3ccccc3Cl)CC2)ccc1Oc1cccc(Cl)c1,cell-free assay,competition with immobilised ligand,1 µM,100%
Cc1cnc(Nc2ccc(C(=O)N3CCC(N4CCCC4)CC3)cc2)nc1-c1cc2ccccc2s1,binding,competition with immobilised ligand,1 µM,78%
CC1CCCN1c1nccc(-c2cnn3ncccc23)n1 (stereo not drawn),binding,,1 µM,69%
O=C(c1ccc(Nc2nccc(-c3cc4ccccc4s3)n2)cc1)N1CCC(N2CCCC2)CC1,binding,competition with immobilised ligand,1 µM,85%
C[C@H]1CCN(c2nccc(-c3cnn4ncccc34)n2)C1,binding,,1 µM,100%
COc1ncc2cc3ccccc3nc2c1C#N,cell-free assay,competition with immobilised ligand,5 µM,100%
Cn1cc(Cl)c2c(Oc3c(F)cc(Nc4cc(Cl)nc(N)n4)cc3F)ccnc21,cell-free assay,competition with immobilised ligand,0.1 µM,80%
O=C(c1ccc(Nc2ncc(Cl)c(-c3ccc(Cl)s3)n2)cc1)N1CCC(N2CCCC2)CC1,binding,competition with immobilised ligand,1 µM,100%
CN(C)c1nccc(-c2cnn3ncccc23)n1,binding,,1 µM,100%
O=C(NCc1ncc(C(F)(F)F)cc1Cl)c1ccc2c(c1)C1(CCS(=O)(=O)CC1)[C@H](C1CC1)N2S(=O)(=O)c1ccc(F)cc1,cell-free assay,competition with immobilised ligand,1 µM,100%
N[C@@H]1CCN(c2nccc(-c3cnn4ncccc34)n2)C1,binding,,1 µM,100%
O=C(O)[C@@H]1[C@@H](Cn2nnc3ccccc3c2=O)CC[C@H]1C(=O)c1ccc(OCCC2CCOCC2)cc1,cell-free assay,competition with immobilised ligand,1 µM,76%
CNC(=O)[C@@H]1CC[C@@H](n2c(-c3ccc4cnccc4c3)nc3ccc(C(=O)NCc4cccc(C(N)=O)c4)cc32)C1,binding,competition with immobilised ligand,1 µM,100%
FC(F)(F)Oc1cccc(-c2cnc3ccc(-c4ccncc4)nn23)c1,cell-free assay,competition with immobilised ligand,5 µM,51%
COc1cnc(Nc2cccc(S(N)(=O)=O)c2)nc1N1CCN(c2ccccc2)C(=O)C1,binding,competition with immobilised ligand,1 µM,100%
CN(C)CC#Cc1ccc(OCCCc2sc(N3CCc4cccc(C(=O)Nc5nc6ccccc6s5)c4C3)nc2C(=O)O)c(F)c1,cell-free assay,competition with immobilised ligand,1 µM,96%
